From ChEMBL document CHEMBL3352024, “A new series of HAPs as anti-HBV agents targeting at capsid assembly” (Bioorg Med Chem Lett, 2014) come the findings set out here.

Activity calls are given as the source filed them. The calls are words filed in the database; no cut-off is given here.

The nature of series [1]: Cytotoxicity against human HepG2.2.15 cells after 48 hrs. To be noted: hepg2 2.2.15, 48 h. Type of series: cell-based. Put shortly: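 HepG2.2.15 cells exposed to compounds for 48 h; cell viability then determined as the cytotoxicity read-out.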
The target of series [2] is Core antigen (Hepatitis B virus) (UniProt Q03732). The series is described as follows: Inhibition of hepatitis B virus capsid assembly after 24 hrs by HPLC analysis. Put shortly:
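Cp149 capsid protein is mixed with compound in 2× assembly buffer and incubated 24 h. Reactions are analysed by size-exclusion chromatography on an HPLC with autoinjection, on a column equilibrated in 100 mM HEPES pH 7.5, 300 mM NaCl at 0.6 ml/min. Recovered protein is assigned to void (8.5 min), capsid (9.5 min) and dimer (12.5 min) peaks.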

In series [3] the test system is Hepatitis B virus. The series is described as follows: Inhibition of hepatitis B virus capsid cp149 assembly assessed as reduction in dimer formation at capsid-compound ratio of 1:2 to 1:4 after 24 hrs by HPLC analysis.
Series [4] concerns Hepatitis B virus. The series is described as follows: Antiviral activity against hepatitis B virus infected in human HepG2.2.15 cells assessed as inhibition of viral replication. Type of series: functional, organism-based. To be noted: hepg2 2.2.15.
Series [5] is described as follows: (§1) Selectivity index, ratio of TC50 for human HepG2.2.15 cells to IC50 for hepatitis B virus infected in human HepG2.2.15 cells. Type of series: toxicity, cell-based.
For series [6], the system named is hepatitis B virus. The description is as §1. It is filed as toxicity, cell-based. To be noted: HepG2.2.15 cells, read-out: Selectivity Index.

Core antigen (Hepatitis B virus), sequence (Q03732 as listed by the source): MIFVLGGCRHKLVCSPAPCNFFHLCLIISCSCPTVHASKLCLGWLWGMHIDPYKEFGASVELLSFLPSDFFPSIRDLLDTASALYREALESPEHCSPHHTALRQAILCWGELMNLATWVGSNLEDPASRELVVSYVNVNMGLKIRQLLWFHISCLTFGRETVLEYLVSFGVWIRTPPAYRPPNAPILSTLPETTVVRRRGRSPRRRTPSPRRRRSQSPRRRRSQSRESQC

In series [1], `CCOC(=O)C1=C(CN2CCCC2)NC(c2c(F)cc(F)cc2F)=NC1c1ccc(F)cc1Cl` (stereo not drawn) gave a TC0 of 14.96 µmol and a TC50 of 77.29 µmol.
Consider `CCOC(=O)C1=C(CN2CCOCC2)NC(c2c(F)cc(F)cc2F)=NC1c1ccc(F)cc1Cl` (stereo not drawn) [listing 1 of 2 here], for which the inhibition result (in series [2]; with Hepatitis B virus [3]) was “Active” each time.
Regarding `CCOC(=O)C1=C(CN2CCOCC2)NC(c2c(F)cc(F)cc2F)=NC1c1ccc(F)cc1Cl` (stereo not drawn) [listing 2 of 2 here], in the series with Hepatitis B virus [4], the IC50 was determined as 10.57 µmol. In series [1], this compound yielded a TC0 of 4.83 µmol and a TC50 of 33.75 µmol. The “Selectivity Index” value in series [5] is reported as 3.19.
Consider `CCOC(=O)C1=C(CN2CCNC(=O)C2)NC(c2c(F)cc(F)cc2F)=NC1c1ccc(F)cc1Cl` (stereo not drawn), for which, in the series on Hepatitis B virus [4], the IC50 amounted to 5.74 µmol. In series [1], the TC0 was found to be 4.7 µmol and the TC50 was 32.85 µmol. Also, the selectivity ratio with hepatitis B virus [6] was determined as 5.72.
As for `CCOC(=O)C1=C(CN2CCOCC2)NC(c2c(F)cc(F)cc2F)=NC1c1ccc(F)cc1Cl.Cl` (stereo not drawn), in the series with Hepatitis B virus [4], the IC50 came out at 2.35 µmol. In series [1], this compound returned a TC0 of 4.51 µmol and a TC50 of 31.48 µmol. Besides, the “Selectivity Index” value in series [5] was found to be 13.37.
Turning to `CCOC(=O)C1=C(CN2CCSCC2)NC(c2c(F)cc(F)cc2F)=NC1c1ccc(F)cc1Cl` (stereo not drawn), in series [1], the TC0 came out at 4.68 µmol and the TC50 came out at 32.73 µmol.
Regarding `CCOC(=O)C1=C(CN2CCOCC2)NC(c2c(F)cc(F)cc2N2CCOCC2)=NC1c1ccc(F)cc1Cl` (stereo not drawn), in the series on Hepatitis B virus [4], the IC50 turned out to be 4.35 µmol. In addition, in series [1], the TC0 came to 12.81 µmol and the TC50 stood at 55.25 µmol. The selectivity ratio in the series with hepatitis B virus [6] amounted to 12.7.
As to `CCOC(=O)C1=C(CN(CCO)CCO)NC(c2c(F)cc(F)cc2F)=NC1c1ccc(F)cc1Cl` (stereo not drawn), the IC50 with Hepatitis B virus [4] was found to be 6.66 µmol. Moreover, in series [1], the TC0 stood at 13.98 µmol and the TC50 was 54.02 µmol. The selectivity ratio in the series on hepatitis B virus [6] stood at 8.11.
For `CCOC(=O)C1=C(CN2CCC(C)CC2)NC(c2c(F)cc(F)cc2F)=NC1c1ccc(F)cc1Cl` (stereo not drawn), in the series with Hepatitis B virus [4], the IC50 came to 9.56 µmol. In series [1], this compound had a TC0 of 4.65 µmol and a TC50 of 32.98 µmol.
In series [1], `CCOC(=O)C1=C(CN2CCN(C(=O)OCC)CC2)NC(c2c(F)cc(F)cc2F)=NC1c1ccc(F)cc1Cl` (stereo not drawn) returned a TC0 of 4.22 µmol and a TC50 of 29.6 µmol.
For `CCCN1CCN(CC2=C(C(=O)OCC)C(c3ccc(F)cc3Cl)N=C(c3c(F)cc(F)cc3F)N2)CC1` (stereo not drawn), in series [1], the TC0 came out at 4.45 µmol and the TC50 was found to be 31.25 µmol.
For `CCOC(=O)C1=C(CN2CCCCC2)NC(c2c(F)cc(F)cc2F)=NC1c1ccc(F)cc1Cl` (stereo not drawn), the IC50 with Hepatitis B virus [4] stood at 10.24 µmol. In series [1], the TC0 was determined as 14.56 µmol and the TC50 stood at 25.21 µmol. Also, in the series with hepatitis B virus [6], the selectivity ratio amounted to 2.46.
For the compound `Nc1ccn([C@@H]2CS[C@H](CO)O2)c(=O)n1` [LAMIVUDINE], the IC50 in the series on Hepatitis B virus [4] came to 14.17 µmol. In series [1], this compound came in with a TC0 of 0.82 µmol and a TC50 of 5.75 µmol.
`CCOC(=O)C1=C(CN2CCN(C)CC2)NC(c2c(F)cc(F)cc2F)=NC1c1ccc(F)cc1Cl` (stereo not drawn): the IC50 with Hepatitis B virus [4] amounted to 7.55 µmol. In series [1], this compound had a TC0 of 14.1 µmol and a TC50 of 98.74 µmol. Moreover, the selectivity ratio in the series on hepatitis B virus [6] was found to be 13.1.
Turning to `CCOC(=O)C1=C(CN2CCN(CC)CC2)NC(c2c(F)cc(F)cc2F)=NC1c1ccc(F)cc1Cl` (stereo not drawn), the IC50 in the series on Hepatitis B virus [4] was 6.71 µmol. In addition, in series [1], the TC0 came out at 13.78 µmol and the TC50 amounted to 41.3 µmol. Besides, the selectivity ratio in the series with hepatitis B virus [6] was 6.16.
